Compounds with a hit are over-represented: about 4.4% of the library has one in this group of screens.
MsrA act: activates bovine MsrA enzyme. AID 602163. activation, % at 10.6 µM. 360,000 compounds, 0.3% hits. purified bovine MsrA, absorbance read-out; in the data active = activation above about 7.5%
AHR act: activators of human aryl hydrocarbon receptor. P35869. AHR-responsive luciferase reporter cells, luminescence. activation, % at 5 µM. 320,000 compounds, 2.5% hits; in the data active = activation above about 47%
HTR2A ag: mouse HTR2A agonism via beta-arrestin recruitment; 360,000 compounds, 0.66% hits; activation, % at 7.6 µM; CHO-K1 mHTR2A beta-arrestin complementation, luminescence; percent of 30 µM serotonin response;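 active = activation above a run cutoff, the mean activation of all tested compounds plus 3 SD, cut at about 14% in these data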
MsrA inh: inhibits bovine methionine sulfoxide reductase A; purified bovine MsrA, absorbance read-out; inhibition, % at 15.5 µM; 360,000 compounds, 0.75% hits; in the data active = inhibition above about 4.5%
AI-2 QS modul: modulators of Vibrio harveyi AI-2 quorum sensing system | Vibrio harveyi JMH597 AI-2 luminescence/OD600 ratio, 9 h; hits give low values; strain lacks LuxN and CqsS sensors; 0 = neutral-control median | 300,000 compounds, 0.4% hits | activity change, % at 7.5 µM; in the data active = activity change below about -75%, passing the limit was not always enough;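 also: luminescence divided by OD600 gain over 9 h not by final OD600 alone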
TbMetRS inhib: Trypanosoma brucei MetRS inhibition; purified T. brucei MetRS, ATP depletion, Kinase-Glo luminescence; inhibition, % at 11.9 µM; 360,000 compounds, 0.4% hits;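 active = inhibition above a per-plate cutoff of the control wells' mean inhibition plus 3 SD, cut at about 5.5% in these data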
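technique = Kinase-Glo luminescence, ATP depletion format | system = purified MetRS (methionyl-tRNA synthetase) enzyme from Trypanosoma brucei | timing = 15 min preincubation, 2 h reaction, all 25 °C | evaluation = percent inhibition versus plate control medians | dosing = single dose, 11.9 µM final nominal, 0.9% final DMSO | also added = substrates ATP, L-methionine and bulk Escherichia coli tRNA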
MOR ag counter: activates human mu opioid receptor in HTR2A counterscreen | shares compounds with HTR2A ag | U2OS OPRM1 beta-arrestin PathHunter, luminescence; DMSO 0%, DAMGO 9.3 µM 100% | activation, % at 9.3 µM | 2,300 compounds, 5.3% hits;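 active = mean activation above the mean of DMSO-only wells plus 3 SD, cut at about 0.5% in these data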
Target sequence (P35372 whole entry, looked up): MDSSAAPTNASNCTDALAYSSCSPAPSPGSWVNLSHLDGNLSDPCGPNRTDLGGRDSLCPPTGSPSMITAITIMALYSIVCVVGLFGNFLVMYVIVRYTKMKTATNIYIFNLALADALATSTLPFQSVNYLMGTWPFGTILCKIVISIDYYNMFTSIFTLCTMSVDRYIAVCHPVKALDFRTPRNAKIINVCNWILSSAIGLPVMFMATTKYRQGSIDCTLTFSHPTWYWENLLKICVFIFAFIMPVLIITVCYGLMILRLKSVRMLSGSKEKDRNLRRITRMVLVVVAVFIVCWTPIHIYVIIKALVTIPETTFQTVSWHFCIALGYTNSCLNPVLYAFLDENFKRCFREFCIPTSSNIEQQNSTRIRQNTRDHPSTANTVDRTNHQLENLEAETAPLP
HTR2A ag conf: confirmation of mouse HTR2A serotonin receptor agonists | activation, % at 7.6 µM | CHO-K1 PathHunter beta-arrestin recruitment, luminescence; DMSO 0%, 30 µM serotonin 100% | shares compounds with HTR2A ag | 2,300 compounds, 19% hits;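 active = mean activation across triplicates above the hit threshold derived in the original primary screen, cut at about 15% in these data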
Hits are given with their value; . = inactive; / = no result given.

SMILES | MsrA act | AHR act | HTR2A ag | MsrA inh | AI-2 QS modul | TbMetRS inhib | MOR ag counter | HTR2A ag conf
Clc1ccc(Cl)c(-c2nn3c(COc4ccccc4)nnc3s2)c1 | . | . | . | . | . | . | / | /
COC(=O)C1=C(C)N(Cc2ccccc2C(F)(F)F)C(=NCc2ccc3c(c2)OCO3)NC1c1ccccc1 (centres undefined) | / | / | / | . | / | / | / | /
CCCCc1c(C)nn(-c2nnc3c4ccccc4n(CC)c3n2)c1C | . | 52 | 15 | . | . | . | . | .
Cc1cc(NC(=O)c2ccc3sc([C@@H]4O[C@H](CO)[C@H](O)[C@H](O)[C@H]4O)nc3c2)no1 | . | / | 21 | . | / | . | . | .
Cc1ccccc1C(=O)NCC(=O)NCC1(N2CCOCC2)CCCCC1 | . | . | . | . | . | . | / | /
CC1CCCCN1CCNC(=O)C1CCN(S(=O)(=O)N2CCCCC2)CC1 (centres undefined) | . | . | 15 | . | . | . | . | .
Cc1cc(C)n(C(=O)c2cc([N+](=O)[O-])cc([N+](=O)[O-])c2)n1 | . | . | 45 | . | . | . | . | .
O=C(CCS(=O)(=O)c1ccc(Cl)cc1)OCC(=O)N1CCCCC1 | . | . | 16 | . | . | . | . | .
Cc1ccc(CSc2cc(C)[nH]c(=O)n2)cc1 | . | . | . | . | . | . | / | /
Cc1ccc(C(=O)Nc2nnc(Cc3ccccc3)s2)cc1 | . | . | . | . | . | . | / | /
COc1cc(/C=C(/C#N)c2nc3ccccc3[nH]2)ccc1OCc1ccc(C(=O)O)o1 | . | . | 19 | . | . | . | 1.7 | .
COc1ccc(Cn2c(C)c(CC(=O)Nc3ccc(Oc4cccnc4)c(C)c3)c3ccccc32)cc1 | / | / | / | . | / | / | / | /
O=C(O)CSc1cnc2ccccc2n1 | . | . | 18.0 | . | . | . | . | .
C[C@@H]1CN([C@H](C)CO)S(=O)(=O)c2ccc(Br)cc2O[C@H]1CN(C)CC1CCOCC1 | / | / | / | . | / | / | / | /
Cc1ccc(C(=O)c2nc(C(=O)NCCO)nc3ccccc23)cc1 | . | 47.8 | 15.8 | . | / | . | . | .
CCOC(=O)CC1(NC(=O)c2cc(COc3cccc(OC)c3)on2)CCCCC1 | . | . | 15 | . | . | . | . | .
Clc1ccc(/C=N/NC2=Nc3cccc4cccc2c34)cc1 | . | . | 15 | . | . | . | . | .
N#CC1(Cc2ccccc2Cl)c2ccccc2C=CN1C(=O)c1ccccc1 (centres undefined) | . | . | 18.8 | . | . | . | . | .
COc1ccccc1NS(=O)(=O)c1cc(NC(=O)C(C)C)ccc1N1CCCCC1 | . | . | . | . | . | . | / | /
O=[N+]([O-])c1ccc2ncnc(N3CCN(Cc4ccc5c(c4)OCO5)CC3)c2c1 | . | . | 31 | . | . | . | . | 73
CC1CN(CC(=O)NCc2ccccc2)CC(C)O1 (centres undefined) | . | . | 15 | . | . | . | . | .
COC(=O)c1[nH]c2cc(OC)ccc2c1NC(=O)c1c(F)cccc1F | . | . | . | . | . | . | / | /
Cc1ccc(NC(=O)OCCN(C)C(=O)Nc2ccc(C)cc2C)c(C)c1 | / | / | / | . | / | / | / | /
CS(=O)(=O)CCC(C(=O)OCc1ccc(Cl)cc1)N1C(=O)c2ccccc2C1=O (centres undefined) | . | . | 16.9 | . | . | . | . | .
COP(=O)(OC)C(Nc1ccc([N+](=O)[O-])cc1)c1ccccc1 (centres undefined) | . | . | . | . | . | . | / | /
Nc1c(-c2n[nH]c(=S)n2-c2ccc(Cl)cc2Cl)cnn1-c1ccccc1 | . | . | . | . | . | . | / | /

Assay outcomes as filed in PubChem.
